Consider four compounds from ChEMBL document CHEMBL1158040, “Biological activities and 3D QSAR studies of a series of Delisea pulchra (cf. fimbriata) derived natural products” (J Nat Prod, 2006).

Each structure is given as a SMILES string. Values after ≈ are worked out from the molar mass of the structure shown. Active and inactive are the calls of the source. The calls are words filed in the database; no cut-off is given here.

The test system of series [1] is Penicillium oxalicum. The experiment in a line: Antimicrobial activity against Penicillium oxalicum at 0.1 ug. The series is classed as functional. The gist of the method:
(§1)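 Direct bioautography: each compound is spotted onto TLC plates and the solvent evaporated. The test organism is then grown directly on the plate. Growth inhibition is scored at the spot as active (+) or very active (++). Where a number is given, it is the radius in mm of the inhibition zone around the spot.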

Series [2] relates to Bacillus subtilis. The experiment in a line: Antimicrobial activity against Bacillus subtilis at 1 ug. In kind it is functional, organism-based. The gist of the method:
as §1

The test system of series [3] is Micrococcus luteus. The experiment in a line: Antimicrobial activity against Micrococcus luteus at 10 ug. The series is classed as functional, organism-based. In short, it runs like this:
as §1

The next series deals with LNCaP. The experiment in a line: Cytotoxicity against human LNCAP cells. In kind it is functional. The note with it: read-out: ED50 (the source's name).
Series [4] concerns Micrococcus luteus. The experiment in a line: Antimicrobial activity against Micrococcus luteus at 0.1 ug. The series is classed as functional, organism-based. The gist of the method: as §1
For another series, the system named is Lu1. The experiment in a line: Cytotoxicity against human Lu1 cells. The series is classed as functional. The note with it: read-out: ED50 (the source's name).
The subject of series [5] is Mycobacterium tuberculosis. The experiment in a line: Antimycobacterial activity against Mycobacterium tuberculosis at 128 uM. In kind it is functional, organism-based.
The subject of series [6] is Micrococcus luteus. The experiment in a line: Antimicrobial activity against Micrococcus luteus at 5 ug. The series is classed as functional, organism-based. The gist of the method: as §1
Series [7] relates to Escherichia coli. The experiment in a line: Antimicrobial activity against Escherichia coli at 0.1 ug. The series is classed as functional, organism-based. The gist of the method: as §1
The test system of series [8] is Penicillium oxalicum. The experiment in a line: Antimicrobial activity against Penicillium oxalicum at 5 ug. In kind it is functional. Particulars: for zone of inhibition at 5 µg/disc: read-out: IZ. The gist of the method: as §1
For series [9], the system named is Escherichia coli. The experiment in a line: Antimicrobial activity against Escherichia coli at 1 ug. In kind it is functional, organism-based. In short, it runs like this:
as §1

Series [10] concerns KB. The experiment in a line: Cytotoxicity against vinblastine-sensitive human KB cells. In kind it is functional. The note with it: read-out: ED50 (the source's name).
Series [11] deals with Bacillus subtilis. The experiment in a line: Antimicrobial activity against Bacillus subtilis at 10 ug. The series is classed as functional, organism-based. The gist of the method: as §1
For series [12], the system named is Plasmodium falciparum. The experiment in a line: Antimalarial activity against chloroquine-sensitive Plasmodium falciparum D6 at 10 ug/ml. The series is classed as functional.
Series [13] deals with Micrococcus luteus. The experiment in a line: Antimicrobial activity against Micrococcus luteus at 1 ug. The series is classed as functional, organism-based. In short, it runs like this: as §1
Series [14] relates to Escherichia coli. The experiment in a line: Antimicrobial activity against Escherichia coli at 10 ug. In kind it is functional, organism-based. In short, it runs like this: as §1
The subject of the next series is ZR-75-1. The experiment in a line: Cytotoxicity against human ZR-75-1 cells. The series is classed as functional. The note with it: read-out: ED50 (the source's name).
The next series has as its system Mycobacterium avium. The experiment in a line: Antimycobacterial activity against Mycobacterium avium at 128 uM. The series is classed as functional, organism-based.
Series [15] concerns KB. The experiment in a line: Cytotoxicity against vinblastine-resistant human KB cells. The series is classed as functional. Particulars: read-out: ED50 (the source's name). In short, it runs like this: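 The vinblastine-resistant KB-V1 line was tested both with and without added vinblastine in the cultured tumour-cell cytotoxicity panel. Results are reported as ED50.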

Series [16] has as its system Penicillium oxalicum. The experiment in a line: Antimicrobial activity against Penicillium oxalicum at 1 ug. In kind it is functional. The note with it: for zone of inhibition at 1 µg/disc: read-out: IZ. The gist of the method: as §1
The test system of series [17] is Bacillus subtilis. The experiment in a line: Antimicrobial activity against Bacillus subtilis at 0.1 ug. The series is classed as functional, organism-based. In short, it runs like this:
as §1

Series [18] concerns Penicillium oxalicum. The experiment in a line: Antimicrobial activity against Penicillium oxalicum at 10 ug. In kind it is functional. The note with it: for zone of inhibition at 10 µg/disc: read-out: IZ. In short, it runs like this: as §1
Series [19] deals with Human immunodeficiency virus type 1 reverse transcriptase (Human immunodeficiency virus 1) (UniProt Q72547). The experiment in a line: (§2) Inhibition of HIV1 RT at 200 uM. In short, it runs like this: (§3)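 HIV-1 reverse transcriptase inhibition was measured in an ELISA-based system.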
In series [20] the test system is Escherichia coli. The experiment in a line: Antimicrobial activity against Escherichia coli at 5 ug. In kind it is functional, organism-based. The gist of the method: as §1
In series [21] the test system is KB. The experiment in a line: Cytotoxicity against human KB cells. The series is classed as functional. The note with it: read-out: ED50 (the source's name).
Series [22] has as its system Bacillus subtilis. The experiment in a line: Antimicrobial activity against Bacillus subtilis at 5 ug. In kind it is functional, organism-based. In short, it runs like this:
as §1

Series [23] deals with Penicillium oxalicum. The experiment in a line: Antimicrobial activity against Penicillium oxalicum at 0.01 ug. The series is classed as functional. The gist of the method: as §1
A short description of series [24]: Inhibition of TK assessed as residual activity at 200 ug/ml. The gist of the method: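 The enzyme was tyrosine kinase p56lck, with test compounds at 200 μg/mL. The read-out is the remaining enzyme activity.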
The subject of series [25] is Monocyte. The experiment in a line: Inhibition of LPS-stimulated IL1 production in human monocytes. In kind it is functional, cell-based.
Series [26] can be described thus: Inhibition of PKC.
Series [27] relates to Monocyte. The experiment in a line: Inhibition of IL1 biosynthesis in human monocytes. The series is classed as functional, cell-based.
Series [28] can be described thus: Selectivity index, ratio of IC50 for human KB cells to IC50 for Plasmodium falciparum D6. Particulars: KB cells versus Plasmodium falciparum D6, read-out: Ratio IC50. In kind it is toxicity, cell-based. In short, it runs like this:
(§4)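 Plasmodium falciparum clones were assayed in vitro: D6 (chloroquine-sensitive) and W2 (chloroquine-resistant). IC50 is in μg/mL. The selectivity index is the ratio of the antimalarial to the cytotoxic activity.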

A short description of series [29]: Selectivity index, ratio of IC50 for human KB cells to IC50 for Plasmodium falciparum W2. In kind it is toxicity, cell-based. The note with it: KB cells versus Plasmodium falciparum W2, read-out: Ratio IC50. The gist of the method:
as §4

In series [30] the test system is Plasmodium falciparum. The experiment in a line: Antimalarial activity against chloroquine-resistant Plasmodium falciparum W2. In kind it is functional, organism-based. In short, it runs like this: (§5)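 In vitro growth inhibition of Plasmodium falciparum clones D6 (chloroquine-sensitive) and W2 (chloroquine-resistant); IC50 reported in μg/mL.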
In series [31] the test system is Plasmodium falciparum. The experiment in a line: Antimalarial activity against chloroquine-sensitive Plasmodium falciparum D6. The series is classed as functional, organism-based. The gist of the method:
as §5

The target in series [32] is Human immunodeficiency virus type 1 reverse transcriptase (Human immunodeficiency virus 1, UniProt Q72547). The series is described as §2. In short, it runs like this: as §3

By IC50 is commonly meant the concentration that gives 50% inhibition.

`CCC[C@@H](OC(C)=O)C1=C(Br)[C@@](CI)(OC)OC1=O`: the outcome (with Penicillium oxalicum [1]; in the series with Bacillus subtilis [2]; in the series on Micrococcus luteus [4]; in [5]; in the series on Escherichia coli [7]; with Penicillium oxalicum [8]) was inactive. Further, the result in the series on Escherichia coli [9], in the series on Bacillus subtilis [11], in the series with Micrococcus luteus [13], in the series on Escherichia coli [14], with Penicillium oxalicum [16] and with Bacillus subtilis [17] was inactive. The outcome (in the series with Penicillium oxalicum [18]; in series [19]; in the series with Escherichia coli [20]; with Bacillus subtilis [22]) was inactive. Further, the outcome in the series with Micrococcus luteus [3] and in the series with Micrococcus luteus [6] was Active. The EC50 in the series on LNCaP is 12.9 µg/mL (≈ 28.9 µM); in the series with Lu1, above 20 µg/mL; in the series with KB [10] it was 4.1 µg/mL (≈ 9.17 µM); with ZR-75-1 it was 7.9 µg/mL (≈ 17.7 µM); in the series on KB [15] it was 7.1 µg/mL (≈ 15.9 µM); with KB [21], 2.4 µg/mL (≈ 5.37 µM). This compound also displayed an Activity with Plasmodium falciparum [12] above 50%. In the series with Mycobacterium avium, this compound yielded an IC50 of 350 µM.

With `CCC(CCC(=O)C(Br)=C(Br)Br)OC(C)=O` (stereo not drawn), the outcome with Penicillium oxalicum [1], in the series on Bacillus subtilis [2], in the series with Micrococcus luteus [3], in the series on Penicillium oxalicum [23], with Micrococcus luteus [6] and in the series on Escherichia coli [7] was inactive. Further, the result with Escherichia coli [9] and in the series on Micrococcus luteus [13] was inactive. For the same compound, in the series with Penicillium oxalicum [8], the zone of inhibition at 5 µg/disc was 9 mm. Besides, the Activity in series [24] was found to be 31.7%. Moreover, the result with Bacillus subtilis [11], in the series with Escherichia coli [14], in the series on Escherichia coli [20] and with Bacillus subtilis [22] was Active. Further, the figures for the IC50 (in the series with Monocyte [25]; in [26]; in the series with Monocyte [27]) were 2 µM, at least 200 µM and 2 µM, respectively. In the series on Penicillium oxalicum [16], the zone of inhibition at 1 µg/disc came to 6 mm. The zone of inhibition at 10 µg/disc in the series on Penicillium oxalicum [18] came to 8 mm.

Regarding `CCC[C@@H](OC(C)=O)C1=C(Br)C(=C(Br)Br)OC1=O`, in the series on Penicillium oxalicum [1] (read-out: IZ), the zone of inhibition at 0.1 µg/disc was found to be 6 mm. Moreover, the outcome in the series on Bacillus subtilis [2], in the series with Micrococcus luteus [3], in the series with Micrococcus luteus [4], with Micrococcus luteus [6], in the series with Bacillus subtilis [11] and with Micrococcus luteus [13] was Active. For the same compound, the result with Escherichia coli [14], in the series on Escherichia coli [20] and with Bacillus subtilis [22] was Active. Further, the zone of inhibition at 0.01 µg/disc in the series on Penicillium oxalicum [23] (read-out: IZ) is 3 mm. The EC50 in the series on LNCaP was 2.1 µg/mL (≈ 4.7 µM); in the series with Lu1, 1.1 µg/mL (≈ 2.46 µM); with KB [10] it was 0.5 µg/mL (≈ 1.12 µM); in the series with ZR-75-1, below 0.1 µg/mL; in the series with KB [15], 3.5 µg/mL (≈ 7.83 µM); in the series on KB [21], 0.3 µg/mL (≈ 0.671 µM). For the same compound, the selectivity ratio in [28] and in [29] was below 1 each time. For the same compound, the result with Escherichia coli [7] and in the series with Escherichia coli [9] was inactive. In addition, the zone of inhibition at 5 µg/disc in the series on Penicillium oxalicum [8] amounted to 14 mm. Also, the IC50 stood at 9.1 µg/mL (≈ 20.4 µM) with Plasmodium falciparum [30], 2.2 µg/mL (≈ 4.92 µM) with Plasmodium falciparum [31] and 700 µM in [32]. Further, the Activity in series [24] stood at 1.9%. The zone of inhibition at 1 µg/disc in the series on Penicillium oxalicum [16] was 10 mm. In addition, the zone of inhibition at 10 µg/disc in the series with Penicillium oxalicum [18] came to 12 mm.

Consider `OC(c1cc(C(F)(F)F)nc2c(C(F)(F)F)cccc12)C1CCCCN1` (stereo not drawn) [MEFLOQUINE], for which the values for the selectivity ratio in [28] and in series [29] were 710 and 4380, respectively. The figures for the IC50 in the series on Plasmodium falciparum [30] and in the series with Plasmodium falciparum [31] were 0.001 µg/mL (≈ 0.00264 µM) and 0.005 µg/mL (≈ 0.0132 µM), respectively. For the same compound, the EC50 with KB [21] is 3.5 µg/mL (≈ 9.25 µM).
